Compound activity: PubChem, several laboratories
Hits are enriched below; roughly 2% of the tested compounds scored in any of these assays.
NR2E3 ag-1 – NR2E3 agonists in two-hybrid cells, primary screen, cell-based, luminescence, CHO-S, Gal4-NCOR/VP16-NR2E3. inhibition of corepressor binding, % at 3.98 µM. luciferase. 0.35% of 360,000 active;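 active = inhibition above the mean of all tested compounds plus 3 SD, cut at about 70% in these data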;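 also: 0% = DMSO with NR2E3 transfected cells and 100% = cells lacking NR2E3 construct; higher means lower luciferase signal from less NR2E3 corepressor binding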
Target sequence (Q9Y5X4 whole entry, looked up, the tested form may be a part): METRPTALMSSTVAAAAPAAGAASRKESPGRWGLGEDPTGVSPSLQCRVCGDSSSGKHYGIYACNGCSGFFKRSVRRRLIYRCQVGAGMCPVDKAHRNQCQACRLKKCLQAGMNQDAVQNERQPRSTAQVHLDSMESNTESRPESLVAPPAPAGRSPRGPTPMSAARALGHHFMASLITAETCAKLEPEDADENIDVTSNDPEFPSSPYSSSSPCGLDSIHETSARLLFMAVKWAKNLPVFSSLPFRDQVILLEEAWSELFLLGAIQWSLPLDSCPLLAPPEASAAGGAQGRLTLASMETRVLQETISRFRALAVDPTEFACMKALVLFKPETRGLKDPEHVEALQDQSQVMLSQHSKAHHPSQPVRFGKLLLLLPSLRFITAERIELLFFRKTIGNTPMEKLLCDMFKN
HIF activator – HIF pathway transcriptional activators, primary screen, cell-based, U2OS HRE-luciferase, luminescence. U2OS HRE-luciferase reporter; normalized: DMSO 0%, desferrioxamine 100%. 0.32% of 300,000 active. activation, % at 7.5 µM (by protocol);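 active = mean activation of at least 10% of the iron chelator positive control signal, with at least half of replicates also reaching 10%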
TROY NFkB inh – inhibitors of TROY-driven NF-kB signaling, primary screen, Q293 LMP1-TROYcd cells, NF-kB luciferase, uHTS; inhibition, % at 10 µM; Q293 LMP1-TROYcd NF-kB luciferase reporter, 4 h; 0.98% of 360,000 active;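 active = compounds whose plate-normalised and pattern-corrected inhibition of the luciferase reporter signal at the single screening dose is 50% or more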
NR2E3 ag-2 – inhibitors of NR2E3-RetCOR corepressor binding, primary screen, NR2E3 agonist project, biochemical, TR-FRET, GST-NR2E3, biotin-RetCOR | AID 2300, 2010 | inhibition of corepressor binding, % at 4.78 µM | Photoreceptor-specific nuclear receptor (Homo sapiens), Q9Y5X4 | 0.12% of 320,000 active | 1536-well;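 active = percent inhibition above the cutoff of mean plus 3 SD of all tested compounds, set per screening campaign, cut at about 20% in these data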;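 also: 0% = DMSO wells and 100% = biotin wells as full block of FRET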
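System: GST-tagged NR2E3 plus biotinylated RetCOR corepressor; Buffer or medium: pH 7.5 Tris-based buffer; Probe or stimulus: RetCOR corepressor, biotinylated, 7 nM; Doses: compound at 4.8 µM, single dose; Schedule: 5 h incubation at 4 °C; Technique: time-resolved FRET; Evaluation: percent inhibition of TR-FRET ratio; Replication: one well per compound, singlicate testing.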
EBV LMP1 NFkB – EBV LMP1-driven NF-kappaB luciferase reporter inhibitors, primary screen, cell-based, luminescence, single point; LMP1-induced NF-kappaB luciferase reporter cells; inhibition, % at 12.5 µM; 0.69% of 350,000 active; AID 504558, 2011; in the data active = inhibition above about 41%;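 also: 0% = neutral control wells and 100% = reference inhibitor control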
NR2E3 ag confirm – NR2E3 agonist confirmation in cells, cell-based, luminescence, CHO-S two-hybrid; shares compounds with NR2E3 ag-1; CHO-S mammalian two-hybrid NR2E3-NCOR, luciferase luminescence; inhibition, % at 3.98 µM; 51% of 2,300 active;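 active = average inhibition above a cutoff equal to the mean inhibition of all tested compounds plus one SD, cut at about 70% in these data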;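 also: 0% = DMSO in NR2E3 cells and 100% = DMSO in cells lacking NR2E3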
GAL4-VP16 luc – GAL4-VP16 reporter modulators, confirmation, counter-screen for NR2E3 agonist project, cell-based, luminescence, CHO-S, high throughput; shares compounds with NR2E3 ag-1; CHO-S GAL4-VP16 luciferase reporter; inhibition, % at 3.98 µM; 29% of 2,300 active; AID 624379, 2012;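 active = mean inhibition above a cutoff equal to the average over all tested compounds plus one standard deviation, cut at about 70% in these data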;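 also: luciferase from a UAS reporter driven by GAL4-VP16 transactivation; 0% = DMSO with VP16-transfected cells and 100% = DMSO with cells lacking VP16; higher means less reporter light so more repression of VP16 activity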
* = called active by the depositor; . = not tested or not shown.

SMILES	NR2E3 ag-1	HIF activator	TROY NFkB inh	NR2E3 ag-2	EBV LMP1 NFkB	NR2E3 ag confirm	GAL4-VP16 luc
CC(=O)Nc1ccc(Nc2cc(C)nc3c(-c4ccccc4)cnn23)cc1	49.7	.	15.4	0.6	12.5	51.6	-10.7
CC1(C)CC(NC(=O)COc2ccc(Br)cc2Cl)CC(C)(C)N1	25.8	-0.3	12.1	4.7	1.5	.	.
C=C(c1ccc2nc(NC(=O)OC)[nH]c2c1)c1cccs1	-44.2	.	-14.5	.	-5.6	.	.
CC(C)COC(=O)NCCOC(=O)Nc1cccc(Cl)c1	72.6*	-0.3	-10.6	0.5	-0.3	88.9*	72.4*
CC(=O)c1ccc(OC2(C)CCN(Cc3csc4ccccc34)C2)cc1 (stereo not drawn)	7.1	.	7.8	.	.	.	.
Cc1csc(NC(=O)CSCC(=O)O)c1-c1nc2ccccc2s1	49.6	-0.2	-10.7	3.2	-10.8	67.6	29.6
COc1cccc(/C=N/Nc2nc(Nc3ccccc3)nc(-n3nc(C)cc3C)n2)c1O	94.6*	1.8	-44.2	2.7	-8.4	2.6	-21.7
O=C(c1cc2ccccc2o1)N1CCN(S(=O)(=O)/C=C/c2ccccc2)CC1	-2.3	-0.4	-8.6	2.2	6.0	.	.
O=C(Nc1nccs1)c1ccc(S(=O)(=O)NCC2CCCCC2)cc1	58.2	-0.6	30.0	-0.2	10.7	59.3	65.1
Brc1ccc(N/N=C(/N=Nc2nn[nH]n2)c2ccccc2)cc1	72.1*	83.6*	-45.8	0.1	58.3*	94.2*	35.3
CCCC(=O)c1ccc(N2CCN(C(=O)c3ccc(Br)cc3)CC2)c(F)c1	11.6	-0.4	14.2	5.1	1.8	.	.
Cc1cc(/C=N/n2cnnc2)c(C)n1-c1ccc(OCc2ccc(Cl)cc2Cl)cc1	111.4*	-3.0	77.5*	1.9	30.8	98.1*	89.3*
O=C(NCc1cccc(C(F)(F)F)c1)c1ccc[nH]1	-14.9	0.7	-10.5	-4.9	3.6	.	.
O=C(CCl)Nc1c(C(=O)Nc2ccc3c(c2)OCCO3)oc2ccccc12	50.6	2.3	24.1	2.3	-46.0	-100.5	-8.3
Brc1ccc(NC2=Nc3ccccc3CC2)cc1	10.4	7.0	-12.5	-0.8	-48.8	.	.
COc1cc(NC(=O)C2CCN(S(=O)(=O)c3ccc4c(c3)CC(C)N4C(C)=O)CC2)cc(OC)c1OC (stereo not drawn)	-8.0	0.4	12.3	3.9	-9.8	.	.
CCc1nc2ccc(C(=O)NC(C)(C)C)cn2c1N(CC)Cc1cccc(Br)c1	-5.3	.	9.9	.	.	.	.
CC(NC(=O)COC(=O)CSc1ccc(F)cc1)c1ccc(F)cc1 (stereo not drawn)	-13.4	0.4	-7.7	-1.6	-0.6	.	.
COc1ccc(NC(=O)Cc2ccc(Cl)c(Cl)c2)cn1	2.5	1.1	-36.0	-2.4	-5.1	.	.
Cn1nc(NC(=O)C(F)(F)F)c2ncc(-c3ccc(Cl)cc3)nc21	-63.5	1.9	-26.0	-0.7	-9.8	.	.
Nn1c(SCC(=O)NC2CCCCC2)nnc1-c1ccco1	11.2	.	-5.4	5.3	-1.3	.	.
C/C(=N\NC(=S)NCCc1ccccc1)c1ccc(C)cc1	70.0	-0.1	-29.1	1.7	11.3	0.6	-5.5
Cc1cc(/C=N/n2cnnc2)c(C)n1-c1ccccc1	-11.5	0.3	-2.6	-3.0	3.0	.	.
Cc1cc(=O)[nH]c(SCc2cccc3ccccc23)n1	71.2*	-0.7	19.1	-1.5	-6.5	79.7*	57.0
Oc1ccc(Cl)cc1Sc1cc(Cl)ccc1O	60.8	.	62.2*	.	1.1	100.2*	66.1
SMILES	NR2E3 ag-1	HIF activator	TROY NFkB inh	NR2E3 ag-2	EBV LMP1 NFkB	NR2E3 ag confirm	GAL4-VP16 luc
COc1ccc(-[n+]2c(C)cc(/C=C3\Sc4ccccc4N3C)cc2C)cc1	92.5*	-0.4	29.3	-7.7	-7.4	98.6*	92.4*
COCCNC(=S)N/N=C(\C)c1ccccc1O	66.4	0.5	-10.1	-0.1	-14.6	-72.9	-49.7
CC(=NNC(=S)N1CC2CCC(CC2)C1)c1cnccn1	76.4*	.	-7.9	.	65.8*	-20.4	-26.1
O=C1[C@@H](Oc2ccccc2)[C@@H](c2ccccc2)N1c1ccccc1	-33.2	.	-0.8	.	0.8	.	.
COc1ccccc1CNC(=O)C1CCN(c2ncnc3c2nc2n3CCCCC2)CC1	22.0	0.4	9.1	-1.5	3.3	.	.
O=C1CCCN1c1ccc(S(=O)(=O)NCCOc2ccccc2)cc1	56.9	-2.2	4.9	-2.2	20.3	0.2	22.1
O=C(CCc1nc(-c2ccc(F)cc2)no1)Nc1cccc(C(=O)NC2CC2)c1	-1.2	.	17.3	.	8.1	.	.
Cc1ccc(-c2csc(=Nc3cccnc3)n2CCCN2CCCC2=O)cc1C	25.4	-1.1	-15.4	1.2	2.6	.	.
O=C(CN1CCN(C(=O)c2cc(C3CC3)nn2-c2ccccc2)CC1)Nc1ccc(F)cc1	-6.4	.	7.5	.	-5.5	.	.
CCOC(=O)C(C#N)(Cc1cc(OC)cc(OC)c1)Cc1cc(OC)cc(OC)c1	-0.6	0.0	-10.3	0.8	9.2	.	.
COc1ccc(CNC(=O)c2cccc3c(-c4cccc(C(N)=O)c4)coc23)cc1OC	52.9	.	63.5*	.	.	64.3	57.0
Cc1cccc(NC(=S)N=Nc2c(O)n(CN3CCOCC3)c3ccccc23)c1C	71.7*	-0.1	-9.8	0.2	30.8	15.0	21.9
O=c1oc2ccccc2cc1-c1ccccc1	-36.5	2.8	-63.8	-0.2	-9.3	.	.
CC(=O)Nc1ccc(Nc2nc(-c3sc(NC(C)=O)nc3C)cs2)cc1	0.3	-4.8	14.4	2.5	21.9	.	.
O=C(COC(=O)CCS(=O)(=O)c1ccc(F)cc1)NC1CCCCC1	-21.7	.	4.6	4.3	7.4	.	.
Cc1ccc(S(=O)(=O)Nc2nc3ccccc3nc2NCc2ccco2)cc1C	49.2	0.2	9.1	-0.3	2.5	22.1	20.5
Cc1ccc2ccc3ccc(C)nc3c2n1	92.1*	0.9	-19.0	2.6	39.0	40.2	28.5
COc1ccccc1-[n+]1c(C)cc(/C=C2\Sc3ccccc3N2C)cc1C	91.6*	.	81.7*	-9.8	52.4*	96.9*	82.8*
C/C(=N\NC(=S)NCCc1ccccc1)c1ccc(C#N)cc1	20.4	0.0	-18.2	0.7	2.0	.	.
O=C(NCc1ccccc1Cl)c1cc(C(=O)C2CC2)c[nH]1	50.9	-0.4	-14.7	0.7	14.6	41.2	27.5
CC(=O)c1ccc(OCC(=O)NC(=O)NC2CCCCC2)cc1	61.4	-0.4	28.1	1.3	12.8	22.0	55.2
COc1ccc(CC(=O)Nc2cccc(S(=O)(=O)N3CCCCCC3)c2)cc1OC	79.6*	-0.6	35.4	-2.8	20.3	89.7*	77.3*
